Compound activity from PubChem BioAssay.
Hits are enriched below; roughly 1.8% of the tested compounds scored in any of these assays.
UHRF1 MBD2 ctr: human UHRF1 methylated DNA binding inhibitors; Q96T88; actives 0.75% (n = 370,000); inhibition, % at 4.4 µM; UHRF1 binding to methylated oligo, TR-FRET;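 also: UHRF1 SRA domain binding a hemimethylated CpG hairpin DNA probe; 0% = median of test compound wells and 100% = reference inhibitor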
MBD2 inh: inhibitors of human MBD2 binding to methylated oligonucleotide. inhibition, % at 4.4 µM. actives 0.31% (n = 370,000). Q9UBB5. AID 686964. TR-FRET; in the data active = inhibition above about 13%
TDP2 inh: TDP2 (human) inhibition, absorbance primary screen; actives 0.34% (n = 370,000); recombinant TDP2, T5PNP hydrolysis, p-nitrophenol absorbance 415 nm; O95551; inhibition, % at 12.8 µM; AID 720702;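 active = inhibition above the mean of all tested compounds plus 3 SD, set per campaign, cut at about 25% in these data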;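 also: 0% = DMSO with enzyme and 100% = buffer with substrate but no TDP2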
Target sequence (O95551 whole entry, looked up): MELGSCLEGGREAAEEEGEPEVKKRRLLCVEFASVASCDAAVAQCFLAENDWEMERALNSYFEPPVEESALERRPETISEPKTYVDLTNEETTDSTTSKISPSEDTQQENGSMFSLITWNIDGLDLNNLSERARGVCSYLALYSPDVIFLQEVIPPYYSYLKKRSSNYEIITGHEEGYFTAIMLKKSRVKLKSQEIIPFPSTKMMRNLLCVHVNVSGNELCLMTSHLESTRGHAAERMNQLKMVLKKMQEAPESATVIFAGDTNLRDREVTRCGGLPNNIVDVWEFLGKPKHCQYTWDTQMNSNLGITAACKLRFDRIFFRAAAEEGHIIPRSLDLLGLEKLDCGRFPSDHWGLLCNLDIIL
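System – recombinant human TDP2 · Amount – 120 nM TDP2 per well · Buffer or medium – Mg2+-containing Tris-HCl buffer, pH 7.5 · Reagent – T5PNP substrate, 5 mM · Dosing – 12.8 µM single point, 1% DMSO · Incubation – 2 h at 37 °C · Measured by – epi absorbance · Read-out basis – percent inhibition · Benchmarks – high control without enzyme, low control DMSO plus TDP2 · Repeats – singlicate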
LEDGF integ inh: blocks HIV-1 LEDGF/p75-dependent DNA integration; AID 743269; inhibition, % at 3.7 µM; actives 0.64% (n = 370,000); TR-FRET IN-LEDGF/p75 DNA integration, Eu/Cy5;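 active = inhibition above the screen-wide mean plus 3 SD, cut at about 13% in these data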;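 also: signal is the Cy5 over europium emission ratio at 671 and 618 nm; 0% = plate median of compound wells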
NSD2 inh: inhibitors of human histone methyltransferase NSD2. NSD2 peptide methylation, AlphaScreen, 120 min. inhibition, % at 12.5 µM. AID 743445. actives 0.54% (n = 310,000); in the data active = inhibition above about 50%
Casp6 inh: blocks human caspase-6 cleavage activity. P55212. purified caspase-6, Z-VEID-R110 cleavage fluorescence. inhibition, % at 12.5 µM. actives 0.53% (n = 350,000). AID 686996;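 active = mean inhibition across replicates at least about 35%, with every replicate also reaching that limit, limit read from the data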;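 also: 0% = median of neutral control wells and 100% = no fluorescence left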
UHRF1 ctr MBD2: UHRF1 methyl-oligo binding inhibition as MBD2 counter-screen; shares compounds with MBD2 inh; UHRF1 binding to methylated oligonucleotide, TR-FRET; inhibition, % at 4.4 µM; actives 25% (n = 1,000); AID 720530;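 also: UHRF1 SRA domain binding a labeled hemimethylated CpG hairpin DNA; 0% = vehicle only and 100% = reference inhibitor with vehicle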
MBD2 DBD conf: confirmation of human MBD2-DBD methylated oligonucleotide binding inhibitors | shares compounds with MBD2 inh | TR-FRET MBD2-DBD binding to methylated oligonucleotide | inhibition, % at 4.4 µM | actives 26% (n = 1,000); in the data active = inhibition above about 14%
* marks the source's active call; other numbers are inactive results; x = no result shown. Rule as the data show it, unless noted: active = inhibition above about 21%; inactive = the rest.

SMILES	UHRF1 MBD2 ctr	MBD2 inh	TDP2 inh	LEDGF integ inh	NSD2 inh	Casp6 inh	UHRF1 ctr MBD2	MBD2 DBD conf
Cc1cc(C)c(OCC(=O)OCC(=O)NNC(=O)c2ccccc2F)c(C)c1	3	22*	7	-7	-2	0	5	2
O=C1NC(=S)S/C1=C\c1ccc(SCc2ccccc2)o1	82*	29*	16	43*	19	x	12	10
COc1ccc(C(C(=O)NC(C)(C)C)N(C(=O)CCC(=O)Nc2cc(C)on2)c2cc(C)cc(C)c2)cc1 (stereo not drawn)	-3	0	8	0	14	2	x	x
CO[C@H]1CN(C)C(=O)c2ccc(NC(=O)c3cc(C)on3)cc2OC[C@@H](C)N(C(=O)C2CC2)C[C@@H]1C	x	x	x	x	x	2	x	x
C[C@H]1CN([C@@H](C)CO)C(=O)CCCn2nncc2CO[C@H]1CN(C)S(=O)(=O)c1ccc(-n2cccn2)cc1	1	16*	-3	-1	x	-4	3	3
CC12CCC(C/C1=N\N=C1\NC(=O)/C(=C\c3ccc(Cl)cc3)S1)C2(C)C (stereo not drawn)	17	13*	3	-8	x	-3	3	1
COc1ccc(NC(=O)N[C@H]2CC[C@H](CCNC(=O)CCN3CCCCC3)O[C@H]2CO)cc1	x	x	x	x	x	8	x	x
O=S(=O)(Nc1cccc(S(=O)(=O)N2CCCC2)c1)c1cccc(Br)c1	-1	105*	0	-2	1	5	8	2
Cc1cc(NC(=O)c2ccc3[nH]c(C)c(C)c3c2)ccn1	1	14*	-9	3	-2	-4	10	3
C[C@H]1CN([C@@H](C)CO)C(=O)Cc2cc(NC(=O)Cc3ccccc3)ccc2O[C@@H]1CN(C)Cc1ccc(-c2ccccc2)cc1	x	x	x	x	x	-4	x	x
COc1cccc(-c2oc3c(c2-c2ccc(Br)nc2)C(O)CCC3)c1 (stereo not drawn)	15	13*	-2	1	x	0	22*	28*
Cc1ccc(-c2cnc3c(c2)C(=O)N([C@H](C)CO)C[C@@H](C)[C@@H](CN(C)C(=O)c2ccccc2)O3)cc1	x	x	x	x	x	-10	x	x
COC(=O)[C@@H]1[C@@H](CO)[C@@H]2Cn3c(cccc3=O)[C@@H]2N1C(=O)C1CCCCC1	x	x	x	x	x	1	x	x
COc1ccc(N(CC(=O)NCc2ccco2)S(=O)(=O)c2ccc(C)cc2)cc1OC	3	-2	-5	7	-4	0	x	x
CO[C@@H]1CN(C)C(=O)c2cc(NC(=O)CC(F)(F)F)ccc2OC[C@H](C)N(S(=O)(=O)c2cn(C)cn2)C[C@@H]1C	x	x	x	x	x	0	x	x
CC(Sc1nnnn1C)C(=O)Nc1nc(-c2ccc(F)c(F)c2)cs1 (stereo not drawn)	27*	18*	-2	11	-2	1	2	4
COC(=O)c1ccccc1S(=O)(=O)N1CCC(C(=O)OCC(=O)NCC(F)(F)F)CC1	8	3	-16	-7	x	1	x	x
O=C(NCC[C@H]1CC[C@H](NS(=O)(=O)c2ccc(Cl)cc2)[C@@H](CO)O1)Nc1ccc(F)cc1	x	x	x	x	x	-130	x	x
NC(=O)c1c(NC(=O)CSc2nnc(Cc3ccccc3)n2Cc2ccco2)sc2c1CCC2	0	1	7	0	2	x	x	x
C[C@@H]1CN([C@@H](C)CO)C(=O)c2cc(NS(=O)(=O)c3cn(C)cn3)ccc2O[C@@H](C)CCCCO[C@H]1CN(C)Cc1ccc(C(=O)O)cc1	x	x	x	x	x	0	x	x
COc1ccc(CCNCC(O)COc2cccc(C(C)=O)c2)cc1OC (stereo not drawn)	25*	17*	16	2	15	-9	7	4
C=CCN1[C@H](CO)[C@H](c2ccc(C#CC3(O)CCCC3)cc2)[C@@H]1C#N	19	14*	10	3	x	x	5	11
COc1ccc(NC(=O)N(C)C[C@@H]2OCc3cn(nn3)CCCC(=O)N([C@H](C)CO)C[C@H]2C)cc1	6	17*	1	-1	x	-3	9	4
Cc1nn2c(-c3ccc(S(=O)(=O)N4CCN(CCO)CC4)o3)nnc2c2ccccc12	13	16*	4	2	45	2	3	5
